Measurements: ChEMBL document CHEMBL2331221, “Potent elastase inhibitors from cyanobacteria: structural basis and mechanisms mediating cytoprotective and anti-inflammatory effects in bronchial epithelial cells” (J Med Chem, 2013)
Calls of active or inactive are those of the source. The calls are words filed in the database; no cut-off is given here.

Assays:
[1] = molecular target: Caspase-10 (Homo sapiens) (UniProt Q92851); test: Inhibition of Caspase 10 (unknown origin) using Ac-LEHD-AMC substrate assessed as residual activity at 10 uM incubated for 15 mins prior to substrate addition measured for 2 hrs
Sequence of Caspase-10 (Homo sapiens) (Q92851 220-415 limits assumed): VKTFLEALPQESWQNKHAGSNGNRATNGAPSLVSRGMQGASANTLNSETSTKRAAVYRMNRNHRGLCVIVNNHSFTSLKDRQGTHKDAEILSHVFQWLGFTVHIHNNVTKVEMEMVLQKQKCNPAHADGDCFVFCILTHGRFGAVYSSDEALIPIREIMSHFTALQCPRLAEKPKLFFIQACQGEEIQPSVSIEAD
Sequence of Caspase-10 (Homo sapiens) (Q92851 416-521 limits assumed): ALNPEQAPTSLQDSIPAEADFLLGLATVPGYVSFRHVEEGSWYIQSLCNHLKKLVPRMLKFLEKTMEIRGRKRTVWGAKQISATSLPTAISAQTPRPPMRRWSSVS
In short: (§1)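 Protease panel screen: enzyme and test inhibitor preincubated 15 min in the enzyme's reaction buffer, then substrate added. Reaction followed for 2 h, and activity was taken from the initial linear portion of the progress-curve slope. Enzyme, substrate, buffer and detection conditions for each target are given only in the paper's supporting table.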

[2] = Inhibition of Thrombin alpha (unknown origin) using H-D-CHA -Ala-Arg-AMC.2AcOH substrate incubated for 15 mins prior to substrate addition measured for 2 hrs; parameters: species or system Homo sapiens
In short: (§2)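 Protease panel screen: enzyme and inhibitor preincubated 15 min in reaction buffer, then substrate added; reaction followed for 2 h and the initial linear part of the progress curve used for activity. Enzyme, substrate, buffer and detection details are given only in a supporting table.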

[3] = molecular target: Papain (Carica papaya) (UniProt P00784); test: Inhibition of papaya Papain using Z-FR-AMC substrate assessed as residual activity at 10 uM incubated for 15 mins prior to substrate addition measured for 2 hrs; in short: as §2
Sequence of Papain (Carica papaya) (P00784 whole entry): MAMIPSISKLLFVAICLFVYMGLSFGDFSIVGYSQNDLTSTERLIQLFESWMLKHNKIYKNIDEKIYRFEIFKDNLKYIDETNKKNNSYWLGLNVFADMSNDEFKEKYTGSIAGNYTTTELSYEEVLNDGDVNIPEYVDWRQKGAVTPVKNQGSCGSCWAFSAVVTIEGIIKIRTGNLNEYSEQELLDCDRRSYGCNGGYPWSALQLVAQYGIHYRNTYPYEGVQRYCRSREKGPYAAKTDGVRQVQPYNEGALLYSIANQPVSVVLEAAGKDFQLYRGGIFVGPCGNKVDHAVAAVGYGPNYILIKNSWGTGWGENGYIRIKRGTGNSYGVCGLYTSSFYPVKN

[4] = molecular target: Matrix metalloproteinase-14 (Homo sapiens) (UniProt P50281); test: Inhibition of MMP14 (unknown origin) using (5-FAM/QXLTM) FRET peptide substrate assessed as residual activity at 10 uM incubated for 15 mins prior to substrate addition measured for 2 hrs; in short: as §1
[5] = molecular target: Cathepsin L2 (Homo sapiens) (UniProt O60911); test: Inhibition of Cathepsin V (unknown origin) using Z-FR-AMC substrate assessed as residual activity at 10 uM incubated for 15 mins prior to substrate addition measured for 2 hrs; in short: as §1
Sequence of Cathepsin L2 (Homo sapiens) (O60911 whole entry): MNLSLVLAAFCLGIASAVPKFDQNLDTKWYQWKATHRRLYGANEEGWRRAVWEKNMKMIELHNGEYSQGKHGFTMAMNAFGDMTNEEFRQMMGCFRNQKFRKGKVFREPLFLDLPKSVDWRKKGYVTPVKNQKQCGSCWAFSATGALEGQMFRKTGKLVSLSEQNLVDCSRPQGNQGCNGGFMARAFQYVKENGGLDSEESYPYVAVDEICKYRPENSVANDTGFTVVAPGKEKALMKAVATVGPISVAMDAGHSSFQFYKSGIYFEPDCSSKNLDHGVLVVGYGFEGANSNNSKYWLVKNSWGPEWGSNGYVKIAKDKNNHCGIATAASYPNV

[6] = molecular target: Vitamin K-dependent protein C (Homo sapiens) (UniProt P04070); test: Inhibition of Activated Protein C (unknown origin) using Boc-DVLR-ANSNH-C4H9 substrate assessed as residual activity at 10 uM incubated for 15 mins prior to substrate addition measured for 2 hrs; in short: as §1
Sequence of Vitamin K-dependent protein C (Homo sapiens) (P04070 43-197 limits assumed): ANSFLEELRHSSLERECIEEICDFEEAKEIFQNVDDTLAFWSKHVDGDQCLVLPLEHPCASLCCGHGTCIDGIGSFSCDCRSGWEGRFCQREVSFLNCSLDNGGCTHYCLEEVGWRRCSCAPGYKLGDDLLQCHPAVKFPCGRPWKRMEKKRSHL
Sequence of Vitamin K-dependent protein C (Homo sapiens) (P04070 212-461 limits assumed): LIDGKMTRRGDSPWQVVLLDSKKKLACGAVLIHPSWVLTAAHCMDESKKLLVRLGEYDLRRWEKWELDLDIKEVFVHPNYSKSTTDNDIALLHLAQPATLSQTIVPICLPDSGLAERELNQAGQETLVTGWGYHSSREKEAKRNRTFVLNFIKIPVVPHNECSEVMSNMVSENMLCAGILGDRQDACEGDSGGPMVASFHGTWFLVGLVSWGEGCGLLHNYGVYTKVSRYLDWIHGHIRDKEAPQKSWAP

[7] = molecular target: Kallikrein-1 (Homo sapiens) (UniProt P06870); test: Inhibition of Kallikrein-1 (unknown origin) using Z-GPR-AMC substrate assessed as residual activity at 10 uM incubated for 15 mins prior to substrate addition measured for 2 hrs; in short: as §1
Sequence of Kallikrein-1 (Homo sapiens) (P06870 25-262 limits assumed): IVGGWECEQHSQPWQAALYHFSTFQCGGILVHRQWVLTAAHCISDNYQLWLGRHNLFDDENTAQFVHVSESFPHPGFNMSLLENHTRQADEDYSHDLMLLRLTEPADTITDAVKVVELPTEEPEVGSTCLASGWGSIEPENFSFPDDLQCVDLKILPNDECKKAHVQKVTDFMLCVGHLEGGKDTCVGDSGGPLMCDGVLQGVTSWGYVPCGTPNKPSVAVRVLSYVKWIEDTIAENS

[8] = molecular target: Cathepsin D (Homo sapiens) (UniProt P07339); test: Inhibition of Cathepsin D (unknown origin) using MCA-KPILFFRLK(Dnp)-D-R-NH2 substrate assessed as residual activity at 10 uM incubated for 15 mins prior to substrate addition measured for 2 hrs; in short: as §1
Sequence of Cathepsin D (Homo sapiens) (P07339 65-162 limits assumed): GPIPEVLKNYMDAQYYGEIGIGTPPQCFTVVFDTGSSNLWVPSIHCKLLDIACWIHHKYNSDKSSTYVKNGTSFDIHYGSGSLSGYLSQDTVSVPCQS
Sequence of Cathepsin D (Homo sapiens) (P07339 169-412 limits assumed): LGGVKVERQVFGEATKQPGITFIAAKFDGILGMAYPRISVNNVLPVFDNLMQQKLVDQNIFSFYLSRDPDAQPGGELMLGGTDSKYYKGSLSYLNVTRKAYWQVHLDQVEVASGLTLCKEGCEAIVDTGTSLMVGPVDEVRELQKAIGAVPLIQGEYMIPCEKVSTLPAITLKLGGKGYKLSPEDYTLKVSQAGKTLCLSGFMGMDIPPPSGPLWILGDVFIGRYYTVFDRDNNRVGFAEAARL

[9] = molecular target: T1, Tryptase gamma (Homo sapiens, UniProt Q9NRR2); test: Inhibition of Tryptase gamma1 (unknown origin) using Z-GPR-AMC substrate incubated for 15 mins prior to substrate addition measured for 2 hrs; in short: as §2
T1 sequence (Q9NRR2 38-321 limits assumed, other chains not shown): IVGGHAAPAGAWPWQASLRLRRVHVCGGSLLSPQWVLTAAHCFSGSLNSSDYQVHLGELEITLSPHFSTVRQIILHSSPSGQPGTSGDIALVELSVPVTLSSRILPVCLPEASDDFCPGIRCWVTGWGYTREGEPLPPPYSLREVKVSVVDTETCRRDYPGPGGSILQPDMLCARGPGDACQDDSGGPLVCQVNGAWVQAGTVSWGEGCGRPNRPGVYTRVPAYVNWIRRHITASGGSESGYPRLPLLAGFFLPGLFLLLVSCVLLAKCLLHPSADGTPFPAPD

[10] = molecular target: Cathepsin S (Homo sapiens) (UniProt P25774); test: Inhibition of Cathepsin S (unknown origin) using Z-FR-AMC substrate assessed as residual activity at 10 uM incubated for 15 mins prior to substrate addition measured for 2 hrs; in short: as §1
Sequence of Cathepsin S (Homo sapiens) (P25774 115-331 limits assumed): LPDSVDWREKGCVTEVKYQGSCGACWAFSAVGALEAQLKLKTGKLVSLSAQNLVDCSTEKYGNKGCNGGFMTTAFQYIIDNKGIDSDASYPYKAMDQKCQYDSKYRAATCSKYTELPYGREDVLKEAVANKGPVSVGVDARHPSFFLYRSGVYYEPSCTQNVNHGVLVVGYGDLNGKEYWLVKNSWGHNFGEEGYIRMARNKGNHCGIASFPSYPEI

[11] = molecular target: T2, Neutrophil elastase (Homo sapiens) (UniProt P08246); settings: 10 uM
T2 sequence (whole entry): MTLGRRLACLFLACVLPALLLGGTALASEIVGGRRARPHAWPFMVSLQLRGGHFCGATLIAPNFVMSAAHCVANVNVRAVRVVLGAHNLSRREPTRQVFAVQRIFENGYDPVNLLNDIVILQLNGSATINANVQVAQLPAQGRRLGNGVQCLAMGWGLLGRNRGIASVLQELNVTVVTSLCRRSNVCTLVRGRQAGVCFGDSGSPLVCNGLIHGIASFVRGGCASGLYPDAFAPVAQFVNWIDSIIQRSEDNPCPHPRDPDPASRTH

[12] = molecular target: Tissue-type plasminogen activator (Homo sapiens) (UniProt P00750); test: Inhibition of tPA (unknown origin) using Z-GPR-AMC substrate assessed as residual activity at 10 uM incubated for 15 mins prior to substrate addition measured for 2 hrs; in short: as §2
Sequence of Tissue-type plasminogen activator (Homo sapiens) (P00750 36-562 limits assumed): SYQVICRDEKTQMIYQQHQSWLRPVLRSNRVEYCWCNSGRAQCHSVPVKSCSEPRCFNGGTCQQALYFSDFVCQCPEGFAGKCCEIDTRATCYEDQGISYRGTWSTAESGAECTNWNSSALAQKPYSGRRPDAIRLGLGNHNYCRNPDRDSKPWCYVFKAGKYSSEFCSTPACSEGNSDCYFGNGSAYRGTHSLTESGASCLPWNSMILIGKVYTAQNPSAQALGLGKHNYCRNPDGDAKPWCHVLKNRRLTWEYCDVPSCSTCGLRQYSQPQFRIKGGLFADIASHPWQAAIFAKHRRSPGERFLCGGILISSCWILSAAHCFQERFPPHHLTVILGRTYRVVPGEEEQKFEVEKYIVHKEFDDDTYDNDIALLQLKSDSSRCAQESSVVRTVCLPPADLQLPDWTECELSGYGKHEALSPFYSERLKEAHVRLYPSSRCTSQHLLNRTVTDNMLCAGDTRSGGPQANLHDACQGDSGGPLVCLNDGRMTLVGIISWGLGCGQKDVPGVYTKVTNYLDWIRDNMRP

[13] = molecular target: T2, Neutrophil elastase (Homo sapiens); settings: BEAS2B, 10 uM
[14] = molecular target: Matrilysin (Homo sapiens) (UniProt P09237); test: Inhibition of MMP7 (unknown origin) using (5-FAM/QXLTM) FRET peptide substrate assessed as residual activity at 10 uM incubated for 15 mins prior to substrate addition measured for 2 hrs; in short: as §2
Sequence of Matrilysin (Homo sapiens) (P09237 whole entry): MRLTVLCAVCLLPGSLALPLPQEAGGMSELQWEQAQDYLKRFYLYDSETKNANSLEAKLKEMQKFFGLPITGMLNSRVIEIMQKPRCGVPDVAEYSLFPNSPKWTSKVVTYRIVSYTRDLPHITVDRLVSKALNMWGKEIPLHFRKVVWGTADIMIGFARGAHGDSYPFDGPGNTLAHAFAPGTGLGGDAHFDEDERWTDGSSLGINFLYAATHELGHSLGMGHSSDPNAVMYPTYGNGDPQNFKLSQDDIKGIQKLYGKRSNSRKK

[15] = molecular target: Urokinase-type plasminogen activator (Homo sapiens) (UniProt P00749); test: Inhibition of Urokinase (unknown origin) using Bz-b-Ala-Gly-Arg-AMC.AcOH substrate assessed as residual activity at 10 uM incubated for 15 mins prior to substrate addition measured for 2 hrs; in short: as §2
[16] = molecular target: T2, Neutrophil elastase (Homo sapiens); settings: 10 uM; remark: listed apart in the source
[17] = molecular target: Granzyme B (Homo sapiens) (UniProt P10144); test: Inhibition of Granzyme B (unknown origin) using Ac-IEPD-AMC substrate assessed as residual activity at 10 uM incubated for 15 mins prior to substrate addition measured for 2 hrs; in short: as §1
Sequence of Granzyme B (Homo sapiens) (P10144 whole entry): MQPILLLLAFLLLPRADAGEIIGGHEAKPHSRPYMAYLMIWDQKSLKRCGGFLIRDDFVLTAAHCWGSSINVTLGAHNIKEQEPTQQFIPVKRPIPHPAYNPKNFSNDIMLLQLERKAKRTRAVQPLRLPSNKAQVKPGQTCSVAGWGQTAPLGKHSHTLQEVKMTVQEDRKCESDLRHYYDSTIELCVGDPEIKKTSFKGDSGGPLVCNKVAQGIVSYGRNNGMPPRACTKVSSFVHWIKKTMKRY

[18] = molecular target: Stromelysin-1 (Homo sapiens) (UniProt P08254); test: Inhibition of MMP3 (unknown origin) using (5-FAM/QXLTM) FRET peptide substrate assessed as residual activity at 10 uM incubated for 15 mins prior to substrate addition measured for 2 hrs; in short: as §1
Sequence of Stromelysin-1 (Homo sapiens) (P08254 100-477 limits assumed): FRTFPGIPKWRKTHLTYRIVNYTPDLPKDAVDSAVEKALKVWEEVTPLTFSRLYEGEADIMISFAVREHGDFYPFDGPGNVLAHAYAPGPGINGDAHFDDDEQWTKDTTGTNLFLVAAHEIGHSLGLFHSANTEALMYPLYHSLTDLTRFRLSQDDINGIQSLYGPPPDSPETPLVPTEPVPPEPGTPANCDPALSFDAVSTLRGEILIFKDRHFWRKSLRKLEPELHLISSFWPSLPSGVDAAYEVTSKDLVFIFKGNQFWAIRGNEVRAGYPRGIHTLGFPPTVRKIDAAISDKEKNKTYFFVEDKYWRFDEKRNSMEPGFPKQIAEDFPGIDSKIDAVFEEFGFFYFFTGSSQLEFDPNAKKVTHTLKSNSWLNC

[19] = Inhibition of human pancreatic Chymotrypsin using Suc-AAPF-pNa substrate incubated for 15 mins prior to substrate addition measured for 2 hrs; in short: as §2
[20] = molecular target: T1, Tryptase gamma; test: Inhibition of Tryptase gamma1 (unknown origin) using Z-GPR-AMC substrate assessed as residual activity at 10 uM incubated for 15 mins prior to substrate addition measured for 2 hrs; in short: as §2
[21] = molecular target: T2, Neutrophil elastase (Homo sapiens); settings: 10 uM; remark: listed apart in the source
[22] = Inhibition of porcine pancreatic elastase using Suc-AAA-pNa substrate incubated for 15 mins prior to substrate addition measured for 2 hrs; parameters: species or system Sus scrofa
In short: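 Elastase preincubated with test compound (DMSO) in Tris-HCl pH 8.0 for 15 min at room temperature; N-succinyl-Ala-Ala-Ala-p-nitroanilide then added (2 mM stock in Tris-HCl pH 8.0). Absorbance at 405 nm recorded every 30 s; activity as initial slope, percent of uninhibited reaction.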

[23] = molecular target: Cathepsin Z (Homo sapiens) (UniProt Q9UBR2); test: Inhibition of Cathepsin X/Z (unknown origin) using MCA-RPPGFSAFK(Dnp) substrate assessed as residual activity at 10 uM incubated for 15 mins prior to substrate addition measured for 2 hrs; in short: as §1
Sequence of Cathepsin Z (Homo sapiens) (Q9UBR2 whole entry): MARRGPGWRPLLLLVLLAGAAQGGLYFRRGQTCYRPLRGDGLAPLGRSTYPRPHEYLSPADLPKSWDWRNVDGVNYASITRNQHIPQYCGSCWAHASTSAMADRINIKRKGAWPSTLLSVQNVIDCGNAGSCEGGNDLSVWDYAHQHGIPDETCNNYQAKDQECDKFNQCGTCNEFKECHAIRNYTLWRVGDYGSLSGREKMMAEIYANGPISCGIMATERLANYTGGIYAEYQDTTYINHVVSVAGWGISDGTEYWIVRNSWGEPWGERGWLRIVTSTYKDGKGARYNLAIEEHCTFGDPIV

[24] = molecular target: Kallikrein-13 (Homo sapiens) (UniProt Q9UKR3); test: Inhibition of Kallikrein-13 (unknown origin) using VPR-AMC substrate assessed as residual activity at 10 uM incubated for 15 mins prior to substrate addition measured for 2 hrs; in short: as §1
Sequence of Kallikrein-13 (Homo sapiens) (Q9UKR3 whole entry): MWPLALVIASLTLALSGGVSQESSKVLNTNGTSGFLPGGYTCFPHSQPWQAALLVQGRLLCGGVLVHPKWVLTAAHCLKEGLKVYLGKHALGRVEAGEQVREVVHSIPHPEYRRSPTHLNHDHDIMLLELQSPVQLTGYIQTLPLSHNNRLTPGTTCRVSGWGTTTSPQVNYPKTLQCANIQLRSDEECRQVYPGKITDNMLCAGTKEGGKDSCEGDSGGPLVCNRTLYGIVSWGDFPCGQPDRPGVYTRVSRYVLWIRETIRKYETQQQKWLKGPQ

[25] = molecular target: Chymase (Homo sapiens) (UniProt P23946); test: Inhibition of Chymase (unknown origin) using Suc-AAPF-AMC substrate assessed as residual activity at 10 uM incubated for 15 mins prior to substrate addition measured for 2 hrs; in short: as §1
Sequence of Chymase (Homo sapiens) (P23946 whole entry): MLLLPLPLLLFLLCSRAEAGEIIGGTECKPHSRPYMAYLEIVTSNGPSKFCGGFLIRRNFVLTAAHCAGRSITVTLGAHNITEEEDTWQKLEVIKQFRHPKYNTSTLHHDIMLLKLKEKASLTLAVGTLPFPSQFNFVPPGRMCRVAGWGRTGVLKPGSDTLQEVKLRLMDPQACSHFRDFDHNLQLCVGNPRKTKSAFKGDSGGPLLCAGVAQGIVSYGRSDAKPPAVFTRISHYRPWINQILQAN

## C/C=C1\NC(=O)[C@@H](NC(=O)[C@@H](NC(=O)[C@@H](COS(=O)(=O)[O-])OC)C(C)C)[C@@H](C)OC(=O)[C@H]([C@H](C)CC)NC(=O)[C@H](Cc2ccccc2)N(C)C(=O)[C@H](Cc2ccccc2)N2C(=O)[C@H](CC[C@H]2O)NC1=O.[Na+] [Symplostatin 5]
[1]
  Activity: 100%
[2]
  pIC50: > 5
[3]
  Activity: 100%
[4]
  Activity: 100%
[5]
  Activity: 100%
[6]
  Activity: 100%
[7]
  Activity: 100%
[8]
  Activity: 100%
[9]
  IC50: < 10 µM
[10]
  Activity: 100%
[11]
  inhibition: Active
[12]
  Activity: 100%
[13]
  inhibition: Active
[14]
  Activity: 100%
[15]
  Activity: 100%
[16]
  inhibition: Active
[17]
  Activity: 100%
[18]
  Activity: 100%
[19]
  pIC50: 6.1
[20]
  Activity: 100%
[21]
  inhibition: inactive
[22]
  pIC50: > 5
[23]
  Activity: 100%
[24]
  Activity: 100%
[25]
  Activity: 100%
